procasp3 activ – activators of human procaspase-3 D3A mutant, primary screen, biochemical, absorbance, PC-3 D3A mutant, single concentration | recombinant procaspase-3 D3A, Ac-DEVD-pNA absorbance 405 nm | hit rate 0.11% among 330,000 | Caspase-3 (Homo sapiens), P42574 | activation, % at 8.5 µM | AID 463141, 2010;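 active = activation above the mean of all tested compounds plus 3 SD, cut at about 21% in these data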
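Technique: 405 nm absorbance of p-nitroaniline, reads at 0 and 120 min; Test system: Procaspase-3 D3A mutant; Incubation: 1 h enzyme-compound preincubation, then 2 h substrate reaction, 25 °C; Repeats: singlicate, each compound tested once; Benchmarks: low control DMSO wells, high control DMSO plus 5 µM PC-3 D3A.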
procasp7 counter – procaspase-7 activators, primary screen, counter-screen for procaspase-3 activator project, biochemical, absorbance, HTS, human | Caspase-7 (Homo sapiens), P55210 | recombinant procaspase-7, Ac-DEVD-pNA absorbance 405 nm; D23A/D198A/D206A triple mutant, cannot self-cleave; scale: DMSO 0, 5 µM enzyme 100 | activation, % at 8.5 µM | hit rate 0.093% among 330,000 | AID 463210, 2010;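 active = percent activation above the screen-wide mean plus 3 SD, cut at about 25% in these data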
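Test system: Procaspase-7 triple mutant (PC-7 D3A). Also added: Ac-DEVD-pNA substrate, 400 µM as added. Schedule: 1 h enzyme–compound preincubation and 2 h substrate reaction, both 25 °C. Signal: p-Nitroaniline absorbance at 405 nm, read at 0 and 120 min. Control set: low DMSO alone, high DMSO plus 5 µM PC-7.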
CHT block – inhibitors of human choline transporter CHT; CHT-expressing cells, membrane potential dye, choline response; stronger effect = lower value; hit rate 0.86% among 310,000; AID 488975, 2010; B-score at 10 µM; High affinity choline transporter 1 (Homo sapiens), Q9GZV3;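 active = B-score over 3 SD under the library average, and starting fluorescence ratio not unusually high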;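 also: choline stimulus applied at its EC90 after an EC20 pre-addition; B-score computed on integrated fluorescence ratio after choline addition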
Target sequence (Q9GZV3 whole entry, looked up): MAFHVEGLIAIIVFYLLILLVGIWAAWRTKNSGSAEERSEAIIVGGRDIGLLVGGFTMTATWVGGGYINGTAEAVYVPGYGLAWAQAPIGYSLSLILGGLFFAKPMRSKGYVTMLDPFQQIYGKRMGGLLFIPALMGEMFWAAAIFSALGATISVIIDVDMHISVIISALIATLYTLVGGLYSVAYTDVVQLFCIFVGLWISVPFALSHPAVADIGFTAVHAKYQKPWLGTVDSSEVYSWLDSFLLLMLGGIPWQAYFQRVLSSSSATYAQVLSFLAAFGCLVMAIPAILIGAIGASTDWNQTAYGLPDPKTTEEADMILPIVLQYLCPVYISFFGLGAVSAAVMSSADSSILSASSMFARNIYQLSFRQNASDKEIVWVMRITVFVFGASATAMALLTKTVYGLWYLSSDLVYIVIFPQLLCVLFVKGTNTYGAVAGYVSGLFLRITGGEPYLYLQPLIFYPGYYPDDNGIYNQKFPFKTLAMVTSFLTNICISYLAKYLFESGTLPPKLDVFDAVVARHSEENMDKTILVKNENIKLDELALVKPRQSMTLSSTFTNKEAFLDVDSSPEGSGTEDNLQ
CHT allo act – CHT positive allosteric modulators, primary screen, cell-based, membrane potential dye, choline EC20; CHT-expressing cells; stronger effect = higher value; LV-AA mutant CHT in HEK293 cells; hit rate 0.49% among 310,000; B-score at 10 µM; High affinity choline transporter 1 (Homo sapiens), Q9GZV3;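 active = initial fluorescence not abnormally high and integrated response B-score, plate-corrected, over 3 SD above library mean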
CHT activ conf – CHT activators, confirmation, cell-based, membrane potential dye, duplicate | activation, % at 10 µM | AID 504833, 2011 | CHT-expressing cells, membrane potential dye fluorescence (FDSS); % of choline EC20–EC90 response window; HEK293 expressing CHT LV-AA mutant; choline added at its EC20 | shares compounds with CHT allo act | hit rate 91% among 2,500;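 active = primary screen active, with duplicate mean activation above negative control mean plus 3 SD, cut at about 11% in these data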
HEK293 MP dye – membrane potential response in parental HEK293 cells, counter-screen for CHT activator project, cell-based, membrane potential dye; shares compounds with CHT allo act; membrane potential dye fluorescence (FDSS); measured after EC20 choline addition; ratio readout change at 10 µM, hits read low; hit rate 62% among 2,500;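 active = duplicate-averaged ratio beyond 3 SD from buffer wells, up or down, though filed actives are nearly all decreases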
Of the large screens only hits and unclear results are named; the others gave an inactive call (follow-up assays come after a bar, where shown). This is a sample that favours compounds with a hit; in the whole collection about 1.3% have one here.

CCN(C(=O)COC(=O)CSc1ccc(F)cc1)c1c(N)n(Cc2ccccc2)c(=O)[nH]c1=O	none (no result: CHT block, CHT allo act)
Cc1ccc([C@@H]2[C@@H]3C(=O)N(c4ccccc4)C(=O)[C@@H]3[C@]3(C)C(=O)N(CC4CC4)CC(=O)N23)o1	none
CCN(c1ccccc1)S(=O)(=O)c1ccc(C(=O)N(CCCN(C)C)c2nc3cc4c(cc3s2)OCO4)cc1	none | CHT activ conf 43 | HEK293 MP dye -37
COCCOC(=O)c1[nH]c2c(c1C)C(=O)CC(c1ccccc1)C2 (stereo not given)	none | CHT activ conf inactive | HEK293 MP dye inactive
Cc1cc(-c2ccccc2)cc(-c2ccccc2)[n+]1C	CHT allo act 6.76 | CHT activ conf 79.2 | HEK293 MP dye -22.5
COCCNc1cc(C)nc2cc(-c3ccc(C)cc3)nn12	none
Cc1cccn2cc(CNc3ccccc3)nc12	none | CHT activ conf 31 | HEK293 MP dye -26
Cc1cc(=O)n2[nH]c(-c3ccc(F)cc3)cc2n1	none | CHT activ conf 42.2 | HEK293 MP dye -30.9
Cc1nnc(Nc2ccc3c(c2)ncn3C)c2ccccc12	none | CHT activ conf 33.0 | HEK293 MP dye -47.3
COC(=O)C1=C(C)NC(=O)/C1=C\c1cc(C)n(-c2c(C)cccc2C)c1C	none | CHT activ conf 15.8 | HEK293 MP dye inactive
CN(C)CCSc1nnc2sc3ccccc3n12	CHT allo act 6.6 | CHT activ conf 58 | HEK293 MP dye -55
CC(C)CN1CCN(Cc2cc(F)ccc2-n2cccn2)CC1CCO (stereo not given)	none | CHT activ conf inactive | HEK293 MP dye inactive
CCN=C(Nc1cccc(F)c1)SC1CC(=O)N(c2ccc(OC)cc2)C1=O (stereo not given)	none
CCc1cc(CNC(=O)c2ccc(OC3CCN(CCc4ccccc4)CC3)cc2)on1	CHT allo act 6.45 | CHT activ conf inactive | HEK293 MP dye -25.3
CC(C)N(C(=O)[C@H]1C[C@H](CC(=O)NCCC2=CCCCC2)C(=O)N2CCc3c([nH]c4cc(-c5ccco5)ccc34)[C@]12C)C(C)C	none (no result: CHT block, CHT allo act)
COc1ccc(NC(=O)c2cc3ccc4c5ccccc5[nH]c4c3cc2O)cc1	none
CC(C)n1c(=S)[nH]c2ccccc2c1=O	none
CCOc1ccc(NC(=O)CN(C)C(=O)CCCn2c(=O)oc3ccccc32)cc1OCC	none
CC(=NCCCn1ccnc1)C1=C(O)c2ccccc2C1=O	none | CHT activ conf 28.5 | HEK293 MP dye -38.4
CCOC(=O)c1ccc2ncc(C(=O)OCC)c(NCCN3CCOCC3)c2c1	none
COc1ccc(C(=O)/C=C2/Sc3cc4c(cc3N2C)OCO4)cc1	none
CCOC(=O)c1c(NC(=O)Cc2ccccc2)sc2c1CCN(CC)C2	none | CHT activ conf 34.1 | HEK293 MP dye -34.6
CN(C)c1cccc2c(/C=N/O)ccc(N(C)C)c12	none | CHT activ conf 49.9 | HEK293 MP dye -41.5
CCc1nnc(NC(=O)CSc2nnc(-c3ccccc3OC)n2-c2ccc(C)cc2)s1	none
COc1ccc(N2CCN(C(=O)C3CCCN(c4ncnc5c4nc4n5CCCCC4)C3)CC2)cc1 (stereo not given)	none
CCc1nnc(SCC(=O)N2CCCC(N3CCN(c4ccccc4C)CC3)C2)o1 (stereo not given)	none
Cc1ccc(S(=O)(=O)N2[C@@H](c3ccccc3F)C(C(=O)O)=CC[C@H]2c2ccc(Cl)c(Cl)c2)cc1	none
CCOC(=O)Nc1nc(-c2ccccc2)c(C(=O)c2ccc(Cl)cc2)s1	none | CHT activ conf 35.0 | HEK293 MP dye inactive
CCCn1c(SCc2ccc(C(=O)OC)o2)nc2ccccc2c1=O	CHT allo act 6.7 | CHT activ conf 48 | HEK293 MP dye inactive
Cc1cccc(CNc2ccc(C(CC(N)=O)NC(=O)c3ccccc3)cc2[N+](=O)[O-])c1 (stereo not given)	none
Cc1cc(=O)oc2cc(OCC(=O)N3CCC(O)CC3)c(Cl)cc12	none | CHT activ conf 24.8 | HEK293 MP dye -21.3
Cc1nc2c(C)[n+](CC(=O)c3ccccc3)ccc2n1C	none | CHT activ conf 43.6 | HEK293 MP dye -38.2
CNC(=O)c1ccc(Nc2nnc(C)c3ccccc23)cc1	none | CHT activ conf 47.4 | HEK293 MP dye -48.3
Cc1[nH]c2ccccc2c1-c1nc2ccccc2[nH]c1=O	none
Cc1c2cccn2cc[n+]1C	CHT allo act 6.6 | CHT activ conf 58 | HEK293 MP dye -53
CN(C)C(=O)c1cc(C(=O)c2c(F)cccc2F)c[nH]1	none
COc1cccc(CNC(=O)CCCn2nc(C)c3c(C)n(-c4ccc(C)cc4)nc3c2=O)c1OC	none
Cc1cc(NCCCN2CCOCC2)n2ncc(-c3ccccc3)c2n1	none
Cc1ccc(SC2=C(C(=O)O)CCCC2)cc1	none
c1ccc(N2CCN(c3ccc4nncn4n3)CC2)nc1	CHT allo act 9.75 | CHT activ conf 66.1 | HEK293 MP dye -58
Clc1ccc(-n2cccc2CN2CCc3c([nH]c4ccccc34)C2c2ccccn2)nc1 (stereo not given)	CHT allo act 7.04 | CHT activ conf 40.1 | HEK293 MP dye inactive
CCOC(=O)c1cnc2ccc(C)cc2c1N(C)Cc1ccccc1	none | CHT activ conf 28.0 | HEK293 MP dye inactive
CCCCCc1cc(O)c2c(C)cc(=O)oc2c1	none
COc1ccc(C(=O)N/C(=C\c2cn(S(=O)(=O)N(C)C)c3ccccc23)C(=O)NCCCN2CCOCC2)cc1	none
COC(=O)C1=C[C@@H](C(=O)OC)[C@@H]2C3=C(C(=O)C2(C)C)[C@H](C)n2c(=O)n(-c4ccccc4)c(=O)n2[C@@H]3C1	none
CCN(CC)S(=O)(=O)c1ccc(NC(=O)c2nc3nc(C)cc(C)n3n2)cc1	none
CSc1cccc(NC(=O)CN(C2CCCCC2)S(C)(=O)=O)c1	CHT allo act 8.9 | CHT activ conf 41.7 | HEK293 MP dye inactive
CC1CCCc2sc3ncn(N)c(=N)c3c21 (stereo not given)	CHT allo act 7.07 | CHT activ conf 51.5 | HEK293 MP dye -50.3
COc1ccc(CCn2c(SCCN3CCCCC3)nc3ccccc3c2=O)cc1OC	CHT allo act 7.4 | CHT activ conf 56 | HEK293 MP dye -60
C=CCn1c(SC(C)C(=O)NCCC2=CCCCC2)nc2ccccc2c1=O (stereo not given)	none | CHT activ conf 27 | HEK293 MP dye inactive
COc1ccc(C2CC(c3cccc(Cl)c3)=NN2c2ccc(S(N)(=O)=O)cc2)cc1 (stereo not given)	none (no result: CHT block, CHT allo act)
Cc1cc(C[n+]2ccsc2N)c2ncccc2c1	none | CHT activ conf 43.2 | HEK293 MP dye -52.5
Cc1cc(/C=C2/C(=N)N3C(=NC2=O)SN=C3S(C)(=O)=O)c(C)n1-c1ccccc1F	CHT allo act 7.61 | CHT activ conf inactive | HEK293 MP dye inactive
CN(CC(=O)Nc1ccc(Cl)cc1)CC(=O)Nc1cccc(Br)c1	none
CCOC(=O)C(C)Sc1nnc(NC(=O)c2ccc(C)c([N+](=O)[O-])c2)s1 (stereo not given)	none
COC(=O)c1ccc(C2C(C(=O)c3ccco3)=C(O)C(=O)N2CC2CCCO2)cc1 (stereo not given)	none

Screens as filed in PubChem.
